Calls of active or inactive are those of the source.
Assays:
[1] = test system: MEF; assay: Antiproliferative activity against wild-type MEF cells after 16 hrs by luminescence assay; assay type: functional, cell-based; conditions: Mus musculus
How it was run: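 Wild-type murine embryonic fibroblasts, run alongside a Chop-knockout MEF line, exposed to compound in dose-response for 16 h. Proliferation read by ATP-based luminescence. EC50 reported in μM ± SEM.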

[2] = test system: MEF; assay: Antiproliferative activity against CHOP-knock out MEF cells after 16 hrs by luminescence assay; assay type: functional, cell-based; conditions: Mus musculus
How it was run: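 Wildtype and Chop-knockout murine embryonic fibroblasts given test agent in dose-response for 16 h. Proliferation read by an ATP-based luminescent assay. Chop-null cells tested up to 20 μM; four independent experiments, triplicate samples.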

[3] = test system: UMSCC23; assay: Induction of CHOP mRNA expression in human UM-SCC-23 cells at 0.04 to 20 uM after 6 hrs by qRT-PCR analysis; assay type: functional, cell-based
How it was run: (§1)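 UMSCC23 cells treated in dose-response for 6 h, then lysed. UPR and CHOP target gene transcripts measured by qRT-PCR, with tunicamycin as ER-stress positive control.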

[4] = Aqueous solubility of the compound in PBS buffer by UV-spectrophotometry; assay type: physicochemical
How it was run: (§2)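 Solubility measured in PBS and pION buffer across a biologically relevant pH range.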

[5] = test system: Plasma; assay: Plasma protein binding in human plasma after 4 hrs by LC/MS/MS method; assay type: ADME, cell-free
[6] = test system: HN6; assay: Antiproliferative activity against human HN6 cells after 24 hrs; assay type: functional, cell-based
How it was run: (§3)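 Oral squamous cell carcinoma panel cells treated with increasing concentrations of test agent for 24 h in dose-response proliferation assays.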

[7] = Tmax in CD-1 mouse at 30 mg/kg, ip; assay type: ADME, organism-based; design: dose 30 mg/kg, route intraperitoneal; conditions: in vivo
How it was run: (§4)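 Male CD-1 mice, single IP dose of 30 mg/kg, 3 mice per group. Plasma concentrations determined at 7 intervals over 8 h.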

[8] = test system: UMSCC23; assay: Induction of GADD34 mRNA expression in human UM-SCC-23 cells at 0.04 to 20 uM after 6 hrs by qRT-PCR analysis; assay type: functional, cell-based; how it was run: as §1
[9] = Antiproliferative activity against human HN12 cells after 24 hrs; assay type: functional; how it was run: as §3
[10] = Cmax in CD-1 mouse at 30 mg/kg, ip; assay type: ADME, organism-based; design: dose 30 mg/kg, route intraperitoneal; conditions: in vivo; how it was run: as §4
[11] = test system: UMSCC23; assay: Induction of XBP1 mRNA expression in human UM-SCC-23 cells at 20 uM after 6 hrs by qRT-PCR analysis; assay type: functional, cell-based; how it was run: as §1
[12] = test system: UMSCC23; assay: Induction of CHOP mRNA expression in human UM-SCC-23 cells at 20 uM after 6 hrs by qRT-PCR analysis; assay type: functional, cell-based; how it was run: as §1
[13] = test system: H460/T800; assay: Antiproliferative activity against human H460/T800 cells after 24 hrs; assay type: functional, cell-based
[14] = Stability in human plasma assessed as compound remaining after 180 mins by LC/MS/MS method; assay type: ADME, cell-free; conditions: read-out: Stability
[15] = Cytotoxicity against human Fa2N-4 cells assessed as cell viability after 24 hrs by luminescence assay; assay type: cell-based; conditions: fa2n-4, 24 h
[16] = test system: Plasma; assay: Stability in mouse plasma assessed as compound remaining after 180 mins by LC/MS/MS method; assay type: ADME, cell-free; conditions: 3 h
[17] = Aqueous solubility of the compound in pION buffer by UV-spectrophotometry; assay type: physicochemical; how it was run: as §2
[18] = target: Sodium-dependent dopamine transporter (Homo sapiens) (UniProt Q01959); assay: Displacement of [125I] RTI-55 from human recombinant DAT expressed in CHOK1 cells after 3 hrs; assay type: cell-based; conditions: CHO-K1, concentration not given here
Chain of Sodium-dependent dopamine transporter (Homo sapiens) (Q01959 whole entry): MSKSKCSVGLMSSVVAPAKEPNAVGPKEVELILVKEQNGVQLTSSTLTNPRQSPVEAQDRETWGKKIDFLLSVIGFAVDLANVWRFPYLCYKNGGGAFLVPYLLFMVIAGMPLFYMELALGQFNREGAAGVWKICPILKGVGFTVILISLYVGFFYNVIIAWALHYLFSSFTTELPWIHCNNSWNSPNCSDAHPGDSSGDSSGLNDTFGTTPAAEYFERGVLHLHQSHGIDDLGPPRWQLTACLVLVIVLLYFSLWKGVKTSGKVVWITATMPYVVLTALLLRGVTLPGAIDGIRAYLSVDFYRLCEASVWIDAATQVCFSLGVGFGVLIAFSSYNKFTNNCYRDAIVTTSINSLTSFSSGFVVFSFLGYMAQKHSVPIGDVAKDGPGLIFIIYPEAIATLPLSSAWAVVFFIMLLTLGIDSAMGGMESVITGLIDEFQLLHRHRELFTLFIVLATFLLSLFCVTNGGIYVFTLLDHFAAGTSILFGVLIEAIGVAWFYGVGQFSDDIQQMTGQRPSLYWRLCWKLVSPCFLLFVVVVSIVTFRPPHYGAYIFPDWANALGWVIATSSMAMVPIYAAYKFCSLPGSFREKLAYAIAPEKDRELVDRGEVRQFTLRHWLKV
How it was run: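 Profiled at 10 μM within a 67-target panel of GPCRs, nuclear receptors, transporters and ion channels. Significant inhibition defined as >50% at a single target.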

[19] = test system: Liver microsome; assay: Metabolic stability in human liver microsomes after 60 mins by LC/MS/MS method; assay type: ADME; conditions: 1 h
[20] = Antiproliferative activity against human HN30 cells after 24 hrs; assay type: functional; how it was run: as §3
[21] = test system: UMSCC23; assay: Induction of XBP1 mRNA expression in human UM-SCC-23 cells at 0.04 to 20 uM after 6 hrs by qRT-PCR analysis; assay type: functional, cell-based; how it was run: as §1
[22] = test system: A253; assay: Antiproliferative activity against human A253 cells after 24 hrs; assay type: functional, cell-based; how it was run: as §3
[23] = Antiproliferative activity against human UM-SCC-23 cells after 24 hrs; assay type: functional, UMSCC23; how it was run: as §3
[24] = Plasma protein binding in mouse plasma after 4 hrs by LC/MS/MS method; assay type: ADME, cell-free; conditions: read-out: PPB (converted)
[25] = test system: UMSCC23; assay: Induction of ERCC1 mRNA expression in human UM-SCC-23 cells at 0.04 to 20 uM after 6 hrs by qRT-PCR analysis; assay type: functional, cell-based; how it was run: as §1
[26] = Permeability of the compound at pH 5 to 7.4 by PAMPA; assay type: ADME
How it was run: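 PAMPA model of passive transcellular permeability, donor compartment at pH 5.0, 6.2 and 7.4. Compound concentration in the compartments determined by UV spectroscopy.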

[27] = test system: Liver; assay: Metabolic stability in mouse liver microsomes after 60 mins by LC/MS/MS method; assay type: ADME; conditions: 1 h

## O=C(Nc1ccc(S(=O)(=O)N2CCCCC2)cc1)c1ccc([N+](=O)[O-])o1
[1]
  EC50: 7.8 µM
[2]
  EC50: > 20 µM

## CC1CCN(S(=O)(=O)c2ccc(NC(=O)c3ccc([N+](=O)[O-])o3)cc2)CC1
[1]
  EC50: 4.6 µM
[2]
  EC50: 16.3 µM

## O=C(Nc1ccc(S(=O)(=O)N2CCC(Cl)CC2)cc1)c1ccc([N+](=O)[O-])o1
[1]
  EC50: 4.8 µM
[3]
  Activity: Active
[4]
  solubility: soluble
[5]
  PPB: > 99%
[6]
  Activity: inactive
[7]
  Tmax: 10.2 min
[8]
  Activity: Active
[9]
  Activity: 7.2 µM
[10]
  Cmax: 140 nM
[11]
  Activity: inactive
[12]
  Activity: inactive
[13]
  Activity: inactive
[14]
  remaining at 3 h: 86%
[15]
  Activity: 11 µM
[16]
  Stability: 52%
[17]
  solubility: soluble
[18]
  inhibition: 68%
[19]
  Stability: Unstable
[20]
  Activity: 9 µM
[21]
  Activity: Active
[22]
  Activity: inactive
[2]
  EC50: > 20 µM
[23]
  Activity: 7.3 µM
[24]
  fraction unbound at 4 h: 0.16
[25]
  Activity: inactive
[26]
  permeability: permeable
[27]
  Stability: Unstable

## CC(C)(C)C1CCN(S(=O)(=O)c2ccc(NC(=O)c3ccc([N+](=O)[O-])o3)cc2)CC1
[1]
  EC50: 1.4 µM
[2]
  EC50: 2.1 µM

## CC1(C)CCN(S(=O)(=O)c2ccc(NC(=O)c3ccc([N+](=O)[O-])o3)cc2)CC1
[1]
  EC50: 3 µM
[2]
  EC50: 9.2 µM

## O=C(Nc1ccc(S(=O)(=O)N2CCC(F)CC2)cc1)c1ccc([N+](=O)[O-])o1
[1]
  EC50: 17.5 µM
[2]
  EC50: > 20 µM

From ChEMBL document CHEMBL3352780, “Discovery of Sulfonamidebenzamides as Selective Apoptotic CHOP Pathway Activators of the Unfolded Protein Response” (ACS Med Chem Lett, 2014)
